From paper PMC3611965 (Nuclear medicine and biology, 2012)
Where “and” joins values, the source holds several entries; their conditions need not be identical. Equal values may be shown once. Read-outs that look alike come from different tables or passages of the source.

Experiments:
[1] = biological target: T1, FAAH (Mus musculus, UniProt O08914); experiment: in vivo competitive ABPP of brains of treated mice; settings: C57Bl/6 mice, 10 mg/kg i.p. or p.o., 1 h, gel-based ABPP
T1 sequence (O08914 1-579): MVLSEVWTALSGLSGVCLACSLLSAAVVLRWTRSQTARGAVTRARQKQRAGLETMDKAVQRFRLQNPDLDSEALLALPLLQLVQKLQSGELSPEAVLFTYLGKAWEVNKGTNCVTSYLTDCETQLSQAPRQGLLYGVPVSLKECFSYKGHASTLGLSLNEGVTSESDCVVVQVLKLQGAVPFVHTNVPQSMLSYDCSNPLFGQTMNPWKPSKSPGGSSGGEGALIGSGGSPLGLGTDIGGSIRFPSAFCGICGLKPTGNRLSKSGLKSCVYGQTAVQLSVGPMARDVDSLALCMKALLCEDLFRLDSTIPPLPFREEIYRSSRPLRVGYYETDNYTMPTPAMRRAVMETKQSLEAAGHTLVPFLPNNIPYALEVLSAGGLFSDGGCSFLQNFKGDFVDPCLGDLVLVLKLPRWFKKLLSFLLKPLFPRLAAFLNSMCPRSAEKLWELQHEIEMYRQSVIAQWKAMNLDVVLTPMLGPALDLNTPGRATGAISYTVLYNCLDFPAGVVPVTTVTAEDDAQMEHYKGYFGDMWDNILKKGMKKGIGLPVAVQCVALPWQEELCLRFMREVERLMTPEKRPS
Method in brief: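 Wild-type C57Bl/6J mice got test compound or vehicle (18:1:1 PBS:Emulphor:ethanol) and were killed after 1 h. Half-brains were frozen in liquid N2, washed in cold PBS, dounce-homogenized and sonicated, then spun at 1000×g (10 min, 4 °C) and 145,000×g (45 min, 4 °C) into soluble and membrane fractions. These were diluted to 1 mg/mL and labelled with FP-Rh (30 min, 37 °C) for SDS-PAGE fluorescence profiling.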

[2] = biological target: T1, FAAH; experiment: in vitro competitive ABPP; assay type: biochemical
Method in brief: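 Wild-type C57Bl/6J mouse brain membrane fractions (1 mg/mL total protein) were preincubated with varying test compound concentrations for 30 min at 37 °C. FP-Rh was then added (50 μM stock in DMSO) for another 30 min at 37 °C. Samples were quenched in SDS loading buffer and run on SDS-PAGE with in-gel fluorescence scanning. IC50 was calculated from band fluorescence.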

[3] = biological target: MDR1 (Homo sapiens, UniProt P08183); experiment: MDR1 efflux ratio; assay type: in vitro ADME; settings: MDCK-MDR1
MDR1, sequence (P08183 whole entry, species assumed): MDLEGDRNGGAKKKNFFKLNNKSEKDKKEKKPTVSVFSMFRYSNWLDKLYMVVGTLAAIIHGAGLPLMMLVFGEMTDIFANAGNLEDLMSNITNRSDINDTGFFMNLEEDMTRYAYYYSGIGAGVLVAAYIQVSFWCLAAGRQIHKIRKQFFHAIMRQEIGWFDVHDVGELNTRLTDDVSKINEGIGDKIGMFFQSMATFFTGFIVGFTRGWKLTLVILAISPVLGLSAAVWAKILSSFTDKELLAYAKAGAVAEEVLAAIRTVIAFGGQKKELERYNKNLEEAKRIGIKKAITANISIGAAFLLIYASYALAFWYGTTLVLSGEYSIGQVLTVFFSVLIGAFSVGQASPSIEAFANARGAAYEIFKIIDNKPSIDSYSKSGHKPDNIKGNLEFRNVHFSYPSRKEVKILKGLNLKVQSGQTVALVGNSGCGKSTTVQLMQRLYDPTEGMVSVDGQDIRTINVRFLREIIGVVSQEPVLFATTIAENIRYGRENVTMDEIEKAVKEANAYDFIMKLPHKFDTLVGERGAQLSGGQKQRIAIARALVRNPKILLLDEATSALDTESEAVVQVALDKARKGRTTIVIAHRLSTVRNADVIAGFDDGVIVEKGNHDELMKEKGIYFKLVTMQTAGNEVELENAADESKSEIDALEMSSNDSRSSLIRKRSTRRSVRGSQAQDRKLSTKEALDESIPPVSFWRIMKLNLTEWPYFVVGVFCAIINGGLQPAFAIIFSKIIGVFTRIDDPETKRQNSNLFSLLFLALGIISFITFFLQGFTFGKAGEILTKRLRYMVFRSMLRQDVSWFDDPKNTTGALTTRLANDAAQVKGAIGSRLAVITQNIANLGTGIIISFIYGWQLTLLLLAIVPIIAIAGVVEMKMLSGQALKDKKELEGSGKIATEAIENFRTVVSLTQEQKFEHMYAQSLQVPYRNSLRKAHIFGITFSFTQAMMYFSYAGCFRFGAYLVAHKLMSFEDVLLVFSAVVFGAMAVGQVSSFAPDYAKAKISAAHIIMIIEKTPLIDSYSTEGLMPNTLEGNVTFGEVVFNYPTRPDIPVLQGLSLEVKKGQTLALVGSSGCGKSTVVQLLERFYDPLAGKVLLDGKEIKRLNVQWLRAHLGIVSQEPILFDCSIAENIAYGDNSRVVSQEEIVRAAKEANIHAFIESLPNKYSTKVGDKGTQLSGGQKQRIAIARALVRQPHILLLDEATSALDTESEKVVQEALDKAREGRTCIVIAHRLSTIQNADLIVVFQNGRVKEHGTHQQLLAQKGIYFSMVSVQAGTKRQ

[4] = MDCK passive permeability; assay type: in vitro ADME; settings: dog
[5] = system: FAAH; settings: rats; ref [25]; cited from earlier work
[6] = system: FAAH; settings: rhesus monkeys; ref [23]; cited from earlier work
[7] = system: FAAH; settings: human studies; ref [23]; cited from earlier work
[8] = biological target: T2, FAAH (Rattus norvegicus, UniProt P97612); experiment: dynamic PET imaging in rats, baseline and blocked; assay type: in vivo
T2 sequence (P97612 1-579): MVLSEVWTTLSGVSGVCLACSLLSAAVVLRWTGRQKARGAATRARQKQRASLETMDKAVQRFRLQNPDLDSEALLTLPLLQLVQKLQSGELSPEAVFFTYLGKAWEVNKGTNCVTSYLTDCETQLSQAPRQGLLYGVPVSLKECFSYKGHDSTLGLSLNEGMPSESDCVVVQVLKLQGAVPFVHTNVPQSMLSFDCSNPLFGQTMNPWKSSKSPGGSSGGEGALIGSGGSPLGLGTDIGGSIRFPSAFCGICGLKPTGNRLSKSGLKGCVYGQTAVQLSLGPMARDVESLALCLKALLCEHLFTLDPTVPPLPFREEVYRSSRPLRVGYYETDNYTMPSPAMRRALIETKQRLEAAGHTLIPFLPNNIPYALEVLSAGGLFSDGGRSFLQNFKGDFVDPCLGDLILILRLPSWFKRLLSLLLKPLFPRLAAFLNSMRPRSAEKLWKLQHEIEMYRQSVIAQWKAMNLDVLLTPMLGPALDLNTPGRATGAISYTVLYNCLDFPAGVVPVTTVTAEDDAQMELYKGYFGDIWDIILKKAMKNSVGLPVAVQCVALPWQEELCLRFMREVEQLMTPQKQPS
Method in brief: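 Male Sprague–Dawley rats (345±28 g) with jugular vein cannulas, held under ~2% isoflurane/O2 with respiration kept at 45–65 breaths/min and heat-lamp warming. The 18F-labelled test compound was given IV via tail vein (1.5462±0.4130 mCi) and brain scanned dynamically for 90 min in 16 frames. Blocked rats received an FAAH inhibitor 1 mg/kg p.o. 1 h before. Blood and plasma were sampled at 1–90 min. Images were atlas-registered for TACs and SUV.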

[9] = biological target: T2, FAAH; experiment: brain biodistribution of [18F]PF-9811 in rats, baseline and blocked; assay type: in vivo; settings: for SUV±standard deviation, Bone: N=2; for SUV±standard deviation, Blood / SUV±standard deviation, Brain stem / SUV±standard deviation, Cerebellum / SUV±standard deviation, Cortex / SUV±standard deviation, Hippocampus / SUV±standard deviation, Hypothalamus / SUV±standard deviation, Liver / SUV±standard deviation, Rest of brain / SUV±standard deviation, Striatum / SUV±standard deviation, Thalamus: N=4
[10] = log P7.4 measurement; assay type: physicochemical; settings: n-octanol/DPBS pH 7.4; measured in quadruplicate
Method in brief: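 18F-labelled test compound (15–30 μCi) was partitioned between presaturated n-octanol and DPBS (0.1 M, pH 7.4) by vortexing 60 s and centrifuging at 4000 rpm for 2 min. The octanol phase was washed with fresh DPBS three times, then re-partitioned against fresh DPBS in four successive sets. Triplicate aliquots of each phase were gamma-counted. LogP7.4 = log[(octanol counts×20)/DPBS counts].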

[11] = rats; ref [20],[21]; cited from earlier work
[12] = biological target: T2, FAAH; settings: cited from earlier work
[13] = system: FAAH relative to other serine hydrolases; settings: competitive ABPP; ref [20],[21]; cited from earlier work
[14] = 10 min, blocked: 4 1 mg/kg oral 1 h prior
[15] = 10 min post injection, baseline
[16] = 60 min, blocked: 4 1 mg/kg oral 1 h prior
[17] = 60 min post injection, baseline
[18] = 90 min, blocked: 4 1 mg/kg oral 1 h prior
[19] = 90 min, pretreatment with 4 1 mg/kg p.o.
[20] = 90 min post injection, baseline
[21] = biodistribution 90 min, baseline vs blocking

SMILES: O=C(Nc1cccnn1)N1CCC(=Cc2cccc(Oc3ccc(OCCF)cn3)c2)CC1 [PF-9811, 4-(3-((5-(2-fluoroethoxy)pyridin-2-yl)oxy)benzylidene)-N-(pyridazin-3-yl)piperidine-1-carboxamide]
- FAAH inhibition in brain in vivo [1]: completely inhibited
- off-targets among brain serine hydrolases in vivo [1]: no detectable off-targets
- IC50 [2]: 0.016 µM
- fold less potent than parent 4 ([2]; FAAH, competitive ABPP, mouse brain proteome): 5 fold
- efflux ratio [3]: 2.52
- Papp A→B [4]: 182 nm/s

SMILES: O=[11C](NC1CCCCC1)Oc1ccc(O)c(-c2ccccc2)c1 [[^11 C]-CURB]
- brain uptake [5]: good brain uptake

SMILES: CN(C)C(=O)[C@H]1C[C@@H]1c1ccc(-c2ncn([11CH3])c2Sc2ccc(Cl)cn2)cc1 [[^11 C]MK-3168]
- brain uptake (PET) [6]: Heterogeneous, specific brain uptake
- brain uptake (PET) [7]: high brain uptake

SMILES: O=C(Nc1cccnn1)N1CCC(=Cc2cccc(Oc3ccc(OCC[18F])cn3)c2)CC1 [[^18F]PF-9811]
- decreased uptake in blocking experiments, hippocampus ([8]; PET, end of 90 min, 4 1 mg/kg p.o. 1 h prior): ~40%
- PET uptake (SUV), hippocampus and cortex ([8]; baseline, 90 min): ~0.8 SUV
- SUV±standard deviation, Bone [9, 14]: 0.332±0.010 SUV
- SUV±standard deviation, Blood [9, 14]: 1.031±0.069 SUV
- SUV±standard deviation, Brain stem [9, 14]: 0.313±0.011 SUV
- SUV±standard deviation, Cerebellum [9, 14]: 0.291±0.008 SUV
- SUV±standard deviation, Cortex [9, 14]: 0.265±0.014 SUV
- SUV±standard deviation, Hippocampus [9, 14]: 0.282±0.014 SUV
- SUV±standard deviation, Hypothalamus [9, 14]: 0.351±0.024 SUV
- SUV±standard deviation, Liver [9, 14]: 7.725±0.701 SUV
- SUV±standard deviation, Rest of brain [9, 14]: 0.294±0.018 SUV
- SUV±standard deviation, Striatum [9, 14]: 0.309±0.028 SUV
- SUV±standard deviation, Thalamus [9, 14]: 0.304±0.020 SUV
- SUV±standard deviation, Bone [9, 15]: 0.180±0.001 SUV
- SUV±standard deviation, Blood [9, 15]: 0.224±0.070 SUV
- SUV±standard deviation, Brain stem [9, 15]: 0.319±0.029 SUV
- SUV±standard deviation, Cerebellum [9, 15]: 0.666±0.017 SUV
- SUV±standard deviation, Cortex [9, 15]: 0.596±0.030 SUV
- SUV±standard deviation, Hippocampus [9, 15]: 0.579±0.018 SUV
- SUV±standard deviation, Hypothalamus [9, 15]: 0.410±0.027 SUV
- SUV±standard deviation, Liver [9, 15]: 14.179±3.336 SUV
- SUV±standard deviation, Rest of brain [9, 15]: 0.471±0.038 SUV
- SUV±standard deviation, Striatum [9, 15]: 0.427±0.021 SUV
- SUV±standard deviation, Thalamus [9, 15]: 0.382±0.051 SUV
- SUV±standard deviation, Bone [9, 16]: 0.391±0.088 SUV
- SUV±standard deviation, Blood [9, 16]: 0.747±0.191 SUV
- SUV±standard deviation, Brain stem [9, 16]: 0.264± 0.076 SUV
- SUV±standard deviation, Cerebellum [9, 16]: 0.248± 0.076 SUV
- SUV±standard deviation, Cortex [9, 16]: 0.219±0.068 SUV
- SUV±standard deviation, Hippocampus [9, 16]: 0.233±0.076 SUV
- SUV±standard deviation, Hypothalamus [9, 16]: 0.260± 0.088 SUV
- SUV±standard deviation, Liver [9, 16]: 4.488±1.343 SUV
- SUV±standard deviation, Rest of brain [9, 16]: 0.239±0.071 SUV
- SUV±standard deviation, Striatum [9, 16]: 0.255±0.082 SUV
- SUV±standard deviation, Thalamus [9, 16]: 0.251±0.074 SUV
- SUV±standard deviation, Bone [9, 17]: 0.133±0.058 SUV
- SUV±standard deviation, Blood [9, 17]: 0.063±0.012 SUV
- SUV±standard deviation, Brain stem [9, 17]: 0.331±0.041 SUV
- SUV±standard deviation, Cerebellum [9, 17]: 0.751±0.094 SUV
- SUV±standard deviation, Cortex [9, 17]: 0.674±0.109 SUV
- SUV±standard deviation, Hippocampus [9, 17]: 0.673±0.118 SUV
- SUV±standard deviation, Hypothalamus [9, 17]: 0.426± 0.045 SUV
- SUV±standard deviation, Liver [9, 17]: 17.346±4.789 SUV
- SUV±standard deviation, Rest of brain [9, 17]: 0.555±0.081 SUV
- SUV±standard deviation, Striatum [9, 17]: 0.441±0.073 SUV
- SUV±standard deviation, Thalamus [9, 17]: 0.374±0.045 SUV
- SUV±standard deviation, Bone [9, 18]: 0.472±0.133 SUV
- SUV±standard deviation, Blood [9, 18]: 0.703±0.117 SUV
- SUV±standard deviation, Brain stem [9, 18]: 0.246± 0.050 SUV
- SUV±standard deviation, Cerebellum [9, 18]: 0.249± 0.065 SUV
- SUV±standard deviation, Cortex [9, 18]: 0.216±0.055 SUV
- SUV±standard deviation, Hippocampus [9, 18]: 0.234±0.061 SUV
- SUV±standard deviation, Hypothalamus [9, 18]: 0.257±0.079 SUV
- SUV±standard deviation, Liver [9, 18]: 4.165±0.664 SUV
- SUV±standard deviation, Rest of brain [9, 18]: 0.231±0.055 SUV
- SUV±standard deviation, Striatum [9, 18]: 0.240±0.065 SUV
- SUV±standard deviation, Thalamus [9, 18]: 0.238±0.058 SUV
- increase in signal in the blood on blocking [9, 19]: 12 fold
- reduction of signal in the liver on blocking [9, 19]: 74%
- SUV±standard deviation, Bone [9, 20]: 0.159±0.001 SUV
- SUV±standard deviation, Blood [9, 20]: 0.061±0.009 SUV
- SUV±standard deviation, Brain stem [9, 20]: 0.391± 0.040 SUV
- SUV±standard deviation, Cerebellum [9, 20]: 0.857±0.144 SUV
- SUV±standard deviation, Cortex [9, 20]: 0.789±0.096 SUV
- SUV±standard deviation, Hippocampus [9, 20]: 0.770±0.126 SUV
- SUV±standard deviation, Hypothalamus [9, 20]: 0.545±0.126 SUV
- SUV±standard deviation, Liver [9, 20]: 16.116±4.670 SUV
- SUV±standard deviation, Rest of brain [9, 20]: 0.612±0.088 SUV
- SUV±standard deviation, Striatum [9, 20]: 0.573±0.081 SUV
- SUV±standard deviation, Thalamus [9, 20]: 0.544± 0.063 SUV
- specific to non-specific binding ratio, cerebellum [9, 21]: 2.4
- specific to non-specific binding ratio, cortex [9, 21]: 2.6
- specific to non-specific binding ratio, hippocampus [9, 21]: 2.3
- uptake in rat brain (SUV) ([9]; biodistribution, 90 min, baseline): ~0.8 SUV
- defluorination (as determined by bone uptake) ([9]; rats): minimal
- logP7.4 [10]: 3.14±0.02 and 3.14

SMILES: O=C(Nc1cccnn1)N1CCC(=Cc2cccc(Oc3ccc(C(F)(F)F)cn3)c2)CC1 [compound 4]
- oral bioavailability [11]: 88%
- FAAH inhibition at blocking dose ([12]; p.o. 1.0 mg/kg, ref [20]): fully inhibit
- duration of sustained inhibition of brain FAAH activity, maximal elevations of brain AEA and efficacy in rat models of acute inflammatory pain ([12]; single oral administration 1 mg/kg, ref [15],[20]): at least 24 h
- selectivity for FAAH relative to other serine hydrolases [13]: exquisite selectivity
